# According to PubChem BioAssay:
# Active and inactive are the calls of the source.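 The calls were made as follows, unless noted: active = current rise at least 3 SD above the untreated control mean in each of two repeat wells; inactive = the rest.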
# Biological target: Potassium voltage-gated channel subfamily KQT member 1 (Homo sapiens) (UniProt P51787)
# Test: KCNQ1 potassium channel potentiators, confirmation, FluxOR thallium flux, CHO cells, duplicates (AID 493007;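 active = potentiation averaged over duplicate wells exceeding buffer-only control mean by more than 3 SD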;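 as to outcome: cells depolarized by a potassium plus thallium sulfate stimulus after compound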)
# Conditions: KCNQ1 cell line, FluxOR thallium flux fluorescence, at 10 µM; stronger effect = higher value, % of reference activator effect, buffer zero
# In short: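 Material: CHO cells stably expressing the KCNQ1 potassium channel / Times: dye 90 min then compound 20 min, both at room temperature / Detection: kinetic thallium influx fluorescence with FluxOR dye, 10 s baseline, 110 s post-stimulus / Benchmarks: buffer-only wells as 0% and R-L3 activator as 100% / Replicates: each compound tested in duplicate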
# Chain of Potassium voltage-gated channel subfamily KQT member 1 (Homo sapiens) (P51787 whole entry, looked up): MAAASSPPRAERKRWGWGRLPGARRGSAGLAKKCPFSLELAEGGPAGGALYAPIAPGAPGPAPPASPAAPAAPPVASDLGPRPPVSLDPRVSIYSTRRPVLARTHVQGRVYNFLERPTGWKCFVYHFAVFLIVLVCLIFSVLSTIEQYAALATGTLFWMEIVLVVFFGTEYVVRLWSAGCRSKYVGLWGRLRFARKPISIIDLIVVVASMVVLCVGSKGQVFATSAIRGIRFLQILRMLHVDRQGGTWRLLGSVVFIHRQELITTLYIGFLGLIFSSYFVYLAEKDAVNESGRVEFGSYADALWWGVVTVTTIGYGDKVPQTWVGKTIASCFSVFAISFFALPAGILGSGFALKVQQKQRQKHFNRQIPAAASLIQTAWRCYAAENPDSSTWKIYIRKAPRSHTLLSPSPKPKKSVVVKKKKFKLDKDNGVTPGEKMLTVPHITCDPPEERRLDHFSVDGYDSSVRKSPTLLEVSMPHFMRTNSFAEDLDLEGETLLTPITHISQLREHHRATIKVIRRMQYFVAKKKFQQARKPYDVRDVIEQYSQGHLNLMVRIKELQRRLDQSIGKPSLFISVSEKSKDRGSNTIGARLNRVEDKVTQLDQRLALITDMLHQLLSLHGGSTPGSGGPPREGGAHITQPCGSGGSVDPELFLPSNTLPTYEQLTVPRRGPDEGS
Structure (SMILES),potentiation,outcome
CCc1ccc2c(c1)c(N=NC1=NC(=O)CS1)c(O)n2C,30% (active),–
CCc1ccc(/C=C/C(=O)C2C(=O)c3ccccc3C2=O)cc1,118% (active),–
CCOC(=O)Cc1csc(NC(=S)NC(=O)c2ccc(F)cc2)n1,–,inactive
CCOC(=O)c1ccccc1NC(=O)CSc1nc2ccccc2n1CC(=O)N1CCCC1,–,inactive
CC(C)CSC1=NSC2=NC(=O)/C(=C\c3ccccc3)C(=N)N12,58% (active),–
O=C(Nc1nnc(-c2ccc(F)cc2)o1)c1cc(Cl)sc1Cl,118% (active),–
COc1ccccc1NC(=O)Cn1cnc2c(oc3nc4c(cc32)CCCC4)c1=O,–,inactive
COc1ccc2nc(/N=C/c3c(C)[nH]n(-c4ccc(C)cc4C)c3=O)sc2c1,113% (active),–
O=c1c2c(-c3ccco3)csc2nc(SCc2cn3cccnc3n2)n1-c1ccccc1,–,inactive
COc1ccccc1C(=O)NC(=S)NNC(=O)c1sc2ccccc2c1Cl,187% (active),–
COC(=O)c1ccc(COC(=O)c2ccccn2)cc1,65% (active),–

# Biological target: Potassium voltage-gated channel subfamily KQT member 2 (Rattus norvegicus) (UniProt O88943)
# Sequence (O88943 whole entry, looked up): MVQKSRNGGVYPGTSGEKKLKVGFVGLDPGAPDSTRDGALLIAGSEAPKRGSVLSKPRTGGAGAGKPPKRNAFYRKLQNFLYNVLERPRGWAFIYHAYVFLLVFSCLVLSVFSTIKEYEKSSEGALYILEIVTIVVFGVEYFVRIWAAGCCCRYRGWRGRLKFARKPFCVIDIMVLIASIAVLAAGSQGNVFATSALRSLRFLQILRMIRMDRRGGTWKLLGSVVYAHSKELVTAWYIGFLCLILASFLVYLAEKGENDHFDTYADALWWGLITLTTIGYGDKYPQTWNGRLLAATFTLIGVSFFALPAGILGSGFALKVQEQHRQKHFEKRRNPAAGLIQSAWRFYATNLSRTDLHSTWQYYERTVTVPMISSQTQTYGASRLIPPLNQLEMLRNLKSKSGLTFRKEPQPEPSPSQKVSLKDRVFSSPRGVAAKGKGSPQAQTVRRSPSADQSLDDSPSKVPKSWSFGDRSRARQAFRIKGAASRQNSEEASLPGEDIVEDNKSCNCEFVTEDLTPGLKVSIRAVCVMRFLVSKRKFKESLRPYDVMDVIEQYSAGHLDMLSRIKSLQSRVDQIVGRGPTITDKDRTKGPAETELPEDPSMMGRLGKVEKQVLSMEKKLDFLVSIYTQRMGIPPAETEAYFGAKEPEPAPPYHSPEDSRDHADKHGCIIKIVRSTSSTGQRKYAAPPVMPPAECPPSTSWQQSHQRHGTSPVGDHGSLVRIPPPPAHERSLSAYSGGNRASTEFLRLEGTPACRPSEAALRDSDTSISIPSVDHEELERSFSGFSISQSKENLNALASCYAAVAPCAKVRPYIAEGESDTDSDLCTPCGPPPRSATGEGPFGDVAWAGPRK
# Test: rat KCNQ2 channel potentiation, selectivity assay for KCNQ1 potentiator project, KCNQ2-CHO-K1 cells (AID 493009;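 active = mean duplicate potentiation above the buffer control mean plus 5 SD of buffer wells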;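 also: assay conditions were tuned for KCNQ1 rather than KCNQ2 modulators; signal is max minus min fluorescence divided by baseline after thallium stimulus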)
# Conditions: FluxOR thallium flux fluorescence, at 10 µM; stronger effect = higher value, scaled: buffer 0, activator control 100
Structure (SMILES),outcome,potentiation
CCc1cccc(C)c1NC(=O)c1ccc2nc(N3CCOCC3)sc2c1,inactive,–
CC(C)CN1C(=O)/C(=C/c2cccs2)NC1=S,–,450% (active)
COCCn1c(SCC(=O)NCc2ccc3c(c2)OCO3)nnc1C(C)C,inactive,–
COc1ccc(CCNC(=O)c2ccc(N(C)S(=O)(=O)c3ccc(C)cc3)cc2)cc1OC,inactive,–
Cc1noc(C)c1CSc1ncnc2sc3c(c12)CCCCC3,–,178% (active)
O=C(O)c1ccccc1C(=O)NNc1ccc(Cl)cc1,inactive,–
CC(C)(C)n1nnnc1C(c1cc2cc3c(cc2[nH]c1=O)OCCO3)N1CCSCC1 (stereo unspecified),inactive,–
Cc1snnc1C(=O)NC(=S)Nc1ccccc1,–,270% (active)
CCN1C(=O)/C(=C/c2ccc(C)s2)NC1=S,–,258% (active)
CC1(c2ccccc2)CC(C)(C)N2C(=O)/C(=C3\SC(=S)NC3=O)c3cccc1c32 (stereo unspecified),–,520% (active)
C/C(=N\Nc1nc2ccccc2[nH]1)c1ccc(Cl)s1,–,156% (active)
COc1ccc(-c2oc3ccccc3c(=O)c2OC(C)=O)cc1,–,161% (active)
COC(=O)c1c(NC(=O)CC2SC(N)=NC2=O)sc2c1CCC(C)C2 (stereo unspecified),inactive,–
Cc1cc(C)nc(NC(=O)/C=C/c2ccccc2Cl)n1,inactive,–
CCC(=O)Nc1cc(-c2nn3c(C)nnc3s2)ccc1C,inactive,–
O=c1c(-c2ccc(Cl)cc2)[n+]([O-])c2ccccc2n1O,–,184% (active)
O=C(NC(=S)NCCC1=CCCCC1)c1ccc(Br)o1,–,371% (active)
CCCCOC(=O)Nc1ccccc1C(N)=O,inactive,–
Fc1cccc(/C=N/Nc2ccc3ccccc3n2)c1,inactive,–
Cc1cc(C(=O)N2CCCC(N3CCN(c4cccc(Cl)c4)CC3)C2)n(C)n1 (stereo unspecified),inactive,–

Structure (SMILES),outcome,potentiation
O=C(NC(=S)Nc1ccccc1)c1cc(-c2ccccc2)nc2ccccc12,–,194% (active)
O=C(CC1(O)C(=O)N(C/C=C/c2ccccc2)c2ccccc21)c1ccccn1 (stereo unspecified),inactive,–
CC(C)c1nc2sc3c(=S)nc[nH]c3c2c2c1CCC2,–,310% (active)
CCOC(=O)NC(=S)Nc1ccc(C(C)(C)C)cc1,inactive,–
FC(F)(F)c1cc(N2CCNCC2)c2ccccc2n1,inactive,–
O=[N+]([O-])c1ccc(Nc2ccc(Cl)cc2)nc1,–,166% (active)
COc1ccc(NC(=O)C(=O)NNC(=O)C(C)Oc2ccc(Cl)cc2Cl)cc1 (stereo unspecified),–,492% (active)
Cc1ccc2nc(SCC(=O)N3CCN(C(=O)c4ccco4)CC3)[nH]c2c1,inactive,–
Cc1[nH]n2c(=O)cc(C(C)(C)C)nc2c1-c1ccccc1,–,224% (active)
CCc1ccc2c(c1)c(N=NC1=NC(=O)CS1)c(O)n2C,inactive,–
CCc1ccc(/C=C/C(=O)C2C(=O)c3ccccc3C2=O)cc1,–,297% (active)
CCOC(=O)Cc1csc(NC(=S)NC(=O)c2ccc(F)cc2)n1,inactive,–
CCOC(=O)c1ccccc1NC(=O)CSc1nc2ccccc2n1CC(=O)N1CCCC1,inactive,–
CC(C)CSC1=NSC2=NC(=O)/C(=C\c3ccccc3)C(=N)N12,–,204% (active)
O=C(Nc1nnc(-c2ccc(F)cc2)o1)c1cc(Cl)sc1Cl,–,284% (active)
COc1ccccc1NC(=O)Cn1cnc2c(oc3nc4c(cc32)CCCC4)c1=O,inactive,–
COc1ccc2nc(/N=C/c3c(C)[nH]n(-c4ccc(C)cc4C)c3=O)sc2c1,–,306% (active)
O=c1c2c(-c3ccco3)csc2nc(SCc2cn3cccnc3n2)n1-c1ccccc1,inactive,–
COc1ccccc1C(=O)NC(=S)NNC(=O)c1sc2ccccc2c1Cl,–,361% (active)
COC(=O)c1ccc(COC(=O)c2ccccn2)cc1,–,157% (active)

# Biological target: Potassium voltage-gated channel subfamily KQT member 1 (Homo sapiens) (UniProt P51787)
# Test: KCNQ1 channel current potentiators, confirmation, orthogonal assay for KCNQ1 potentiator project, IonWorks patch clamp, KCNQ1-CHO cells (AID 493184)
# Conditions: automated patch clamp current, at 10 µM; stronger effect = higher value
# In short: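 Probe or stimulus: depolarizing pulse to +40 mV from -90 mV; Material: CHO cells carrying KCNQ1; Compound: one dose, 10 µM final; Signal: automated voltage clamp, amphotericin B perforated patch; Read-out basis: percent current increase versus pre-compound level; Buffer or medium: pH 7.4 external bath; Replication: duplicates.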
row,Structure (SMILES),outcome
1,CCc1cccc(C)c1NC(=O)c1ccc2nc(N3CCOCC3)sc2c1,inactive
2,CC(C)CN1C(=O)/C(=C/c2cccs2)NC1=S,inactive
3,COCCn1c(SCC(=O)NCc2ccc3c(c2)OCO3)nnc1C(C)C,inactive
4,COc1ccc(CCNC(=O)c2ccc(N(C)S(=O)(=O)c3ccc(C)cc3)cc2)cc1OC,inactive
5,Cc1noc(C)c1CSc1ncnc2sc3c(c12)CCCCC3,inactive
6,O=C(O)c1ccccc1C(=O)NNc1ccc(Cl)cc1,inactive
7,CC(C)(C)n1nnnc1C(c1cc2cc3c(cc2[nH]c1=O)OCCO3)N1CCSCC1 (stereo unspecified),inactive
8,Cc1snnc1C(=O)NC(=S)Nc1ccccc1,inactive
9,CCN1C(=O)/C(=C/c2ccc(C)s2)NC1=S,inactive
10,CC1(c2ccccc2)CC(C)(C)N2C(=O)/C(=C3\SC(=S)NC3=O)c3cccc1c32 (stereo unspecified),inactive
11,C/C(=N\Nc1nc2ccccc2[nH]1)c1ccc(Cl)s1,inactive
12,COc1ccc(-c2oc3ccccc3c(=O)c2OC(C)=O)cc1,inactive
13,COC(=O)c1c(NC(=O)CC2SC(N)=NC2=O)sc2c1CCC(C)C2 (stereo unspecified),inactive
14,Cc1cc(C)nc(NC(=O)/C=C/c2ccccc2Cl)n1,inactive
15,CCC(=O)Nc1cc(-c2nn3c(C)nnc3s2)ccc1C,inactive
16,O=c1c(-c2ccc(Cl)cc2)[n+]([O-])c2ccccc2n1O,inactive
17,O=C(NC(=S)NCCC1=CCCCC1)c1ccc(Br)o1,inactive
18,CCCCOC(=O)Nc1ccccc1C(N)=O,inactive
19,Fc1cccc(/C=N/Nc2ccc3ccccc3n2)c1,inactive
20,Cc1cc(C(=O)N2CCCC(N3CCN(c4cccc(Cl)c4)CC3)C2)n(C)n1 (stereo unspecified),inactive

row,Structure (SMILES),outcome
1,O=C(NC(=S)Nc1ccccc1)c1cc(-c2ccccc2)nc2ccccc12,inactive
2,O=C(CC1(O)C(=O)N(C/C=C/c2ccccc2)c2ccccc21)c1ccccn1 (stereo unspecified),inactive
3,CC(C)c1nc2sc3c(=S)nc[nH]c3c2c2c1CCC2,inactive
4,CCOC(=O)NC(=S)Nc1ccc(C(C)(C)C)cc1,inactive
5,FC(F)(F)c1cc(N2CCNCC2)c2ccccc2n1,inactive
6,O=[N+]([O-])c1ccc(Nc2ccc(Cl)cc2)nc1,inactive
7,COc1ccc(NC(=O)C(=O)NNC(=O)C(C)Oc2ccc(Cl)cc2Cl)cc1 (stereo unspecified),inactive
8,Cc1ccc2nc(SCC(=O)N3CCN(C(=O)c4ccco4)CC3)[nH]c2c1,inactive
9,Cc1[nH]n2c(=O)cc(C(C)(C)C)nc2c1-c1ccccc1,inactive
10,CCc1ccc2c(c1)c(N=NC1=NC(=O)CS1)c(O)n2C,inactive
11,CCc1ccc(/C=C/C(=O)C2C(=O)c3ccccc3C2=O)cc1,inactive
12,CCOC(=O)Cc1csc(NC(=S)NC(=O)c2ccc(F)cc2)n1,inactive
13,CCOC(=O)c1ccccc1NC(=O)CSc1nc2ccccc2n1CC(=O)N1CCCC1,inactive
14,CC(C)CSC1=NSC2=NC(=O)/C(=C\c3ccccc3)C(=N)N12,inactive
15,O=C(Nc1nnc(-c2ccc(F)cc2)o1)c1cc(Cl)sc1Cl,inactive
16,COc1ccccc1NC(=O)Cn1cnc2c(oc3nc4c(cc32)CCCC4)c1=O,inactive
17,COc1ccc2nc(/N=C/c3c(C)[nH]n(-c4ccc(C)cc4C)c3=O)sc2c1,inactive
18,O=c1c2c(-c3ccco3)csc2nc(SCc2cn3cccnc3n2)n1-c1ccccc1,inactive
19,COc1ccccc1C(=O)NC(=S)NNC(=O)c1sc2ccccc2c1Cl,inactive
20,COC(=O)c1ccc(COC(=O)c2ccccn2)cc1,inactive
